Results of several laboratories.
Each line is one published result; the experiments were not run side by side.
Target: Mitogen-activated protein kinase 9 (MAPK9, Homo sapiens, UniProt P45984)

Compound	effect on	mode	method	tested at	measurement	result
C1=C/COCc2cc(ccc2OCCN2CCCC2)Nc2nccc(n2)-c2cccc(c2)COC/1	cell-free assay	–	–	0.1 µM	remaining signal	47%
Cc1ccc(NC(=O)c2ccnc(C(F)(F)F)c2)cc1-c1cc(OCCO)nc(N2CCOCC2)c1	binding	–	competition with immobilised ligand	1 µM	remaining binding	83%
C=CC(=O)N1CCC[C@@H](n2nc(-c3ccc(Oc4ccccc4)cc3)c3c(N)ncnc32)C1	enzyme activity	inhibitor	–	1 µM	inhibition	21%
N#Cc1ccc(NC(=O)Nc2ccccc2)cc1	cell-free assay	–	competition with immobilised ligand	25 µM	remaining binding	100%
C=CC(=O)N1CCC([C@@H]2CCNc3c(C(N)=O)c(-c4ccc(Oc5ccccc5)cc4)nn32)CC1	enzyme activity	inhibitor	–	1 µM	inhibition	0%
C#Cc1cnc(Nc2ccnc(CO)c2)nc1Nc1ccccc1S(C)(=O)=NC#N (stereo not drawn)	cell-free assay	–	–	1 µM	remaining signal	58%
C[C@H]1CC[C@H](n2c3cnccc3c3cnc(Nc4ccc5c(n4)CCN(C(=O)CO)C5)nc32)CC1	binding	–	competition with immobilised ligand	1 µM	remaining binding	2.6%
CCCCC(=O)Nc1ccc(-c2ccc3ncn(CCC)c(=O)c3c2)cn1	binding	–	competition with immobilised ligand	0.5 µM	remaining binding	68%
COc1ccc2oc(-c3ccc4nc(N)oc4c3)c/c(=N\c3ccccc3NC(=O)CCN)c2c1	binding	–	–	1 µM	remaining binding	98%
